Experimental data: ChEMBL document CHEMBL2029221, “Acylprolinamides: a new class of peptide deformylase inhibitors with in vivo antibacterial activity” (Bioorg Med Chem Lett, 2012)
Converted amounts (≈) assume the structure as drawn.

How the values were obtained:
Streptococcus pneumoniae = assay: Antibacterial activity against Streptococcus pneumoniae 1629 by broth microdilution method; type: functional
Procedure, shortened: (§1)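 Broth microdilution following NCCLS document M7-A4. Serial two-fold dilutions from 0.06 to 64 mcg/ml were tested. The MIC was the lowest concentration preventing visible growth, with the endpoint read with the aid of a mirror reader.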

Moraxella catarrhalis = assay: Antibacterial activity against Moraxella catarrhalis 1502 by broth microdilution method; type: functional; procedure, shortened: as §1
[1] = Inhibition of Haemophilus influenzae PDF assessed as formate release from fMAS peptide substrate after 20 mins by formate dehydrogenase coupled assay
Procedure, shortened: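 Coupled assay in which formate released from the fMAS peptide is oxidized by formate dehydrogenase, reducing NAD to NADH, read as the rise in absorbance at 340. Reactions were started by adding PDF and velocities measured for 20 min at 25 °C. Values are the mean of at least 2 runs.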

Enterococcus faecalis = assay: Antibacterial activity against Enterococcus faecalis 7 by broth microdilution method; type: functional; procedure, shortened: as §1
Peptide deformylase [2] = biological target: T1, Peptide deformylase (Staphylococcus aureus, UniProt P68826); assay: Inhibition of Staphylococcus aureus PDF assessed as formate release from fMAS peptide substrate after 20 mins by formate dehydrogenase coupled assay
T1 sequence (P68826 whole entry): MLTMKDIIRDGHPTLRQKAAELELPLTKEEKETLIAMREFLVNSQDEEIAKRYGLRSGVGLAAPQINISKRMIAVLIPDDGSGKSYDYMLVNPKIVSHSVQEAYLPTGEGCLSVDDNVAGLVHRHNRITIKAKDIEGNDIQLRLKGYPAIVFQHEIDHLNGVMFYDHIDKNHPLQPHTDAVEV

Peptide deformylase [3] = biological target: T2, Peptide deformylase (Streptococcus pneumoniae serotype 4 (strain ATCC BAA-334 / TIGR4), UniProt Q9F2F0); assay: Inhibition of Streptococcus pneumoniae PDF assessed as formate release from fMAS peptide substrate after 20 mins by formate dehydrogenase coupled assay
T2 sequence (Q9F2F0 whole entry): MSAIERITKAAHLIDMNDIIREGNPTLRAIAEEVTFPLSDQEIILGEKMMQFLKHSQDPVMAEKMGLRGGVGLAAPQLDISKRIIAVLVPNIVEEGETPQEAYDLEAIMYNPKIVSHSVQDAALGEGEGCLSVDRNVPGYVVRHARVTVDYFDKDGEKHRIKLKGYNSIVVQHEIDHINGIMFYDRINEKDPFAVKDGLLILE

Staphylococcus aureus = assay: Antibacterial activity against Staphylococcus aureus Oxford by broth microdilution method; type: functional; procedure, shortened: as §1
Haemophilus influenzae = assay: Antibacterial activity against Haemophilus influenzae Q1 by broth microdilution method; type: functional; procedure, shortened: as §1
[4] = Metabolic stability of the compound in human blood assessed as compound remaining at 2000 ng/mL after 2 hrs; type: ADME, tissue-based; details: read-out: Stability
Procedure, shortened: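 Samples (n = 3) were spiked into fresh human blood at 2000 ng/mL, incubated at 37 °C for 120 min, and reported as % recovered at 2 h.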

Row | Compound | MIC (Streptococcus pneumoniae) [mg/L] | MIC (Moraxella catarrhalis) [mg/L] | IC50 [1] [nM] | MIC (Enterococcus faecalis) [mg/L] | IC50 (Peptide deformylase [2]) [nM] | IC50 (Peptide deformylase [3]) [nM] | MIC (Staphylococcus aureus) [mg/L] | MIC (Haemophilus influenzae) [mg/L] | remaining at 2 h, 2000 ng/mL [4] [%]
1 | NC(=O)NC(=O)[C@@H]1CCCN1C(=O)[C@H](CC1CCCC1)CN(O)C=O | 2 (≈ 5.64 µM) | ≤ 0.06 | 4.8 | 4 (≈ 11.3 µM) | 2.2 | 0.91 | 2 (≈ 5.64 µM) | 0.125 (≈ 0.353 µM) | –
2 | CC(=O)NC(=O)[C@@H]1CCCN1C(=O)[C@H](CC1CCCC1)CN(O)C=O | 4 (≈ 11.3 µM) | ≤ 0.06 | 16 | 8 (≈ 22.6 µM) | 12 | 4 | 1 (≈ 2.83 µM) | 0.25 (≈ 0.707 µM) | –
3 | COCC(=O)NC(=O)[C@@H]1CCCN1C(=O)[C@H](CC1CCCC1)CN(O)C=O | 4 (≈ 10.4 µM) | ≤ 0.06 | 13 | 16 (≈ 41.7 µM) | 8 | 1 | 4 (≈ 10.4 µM) | 0.125 (≈ 0.326 µM) | –
4 | CC(C)C(=O)NC(=O)[C@@H]1CCCN1C(=O)[C@H](CC1CCCC1)CN(O)C=O | 2 (≈ 5.24 µM) | ≤ 0.06 | 10 | 4 (≈ 10.5 µM) | 5 | 1.5 | 2 (≈ 5.24 µM) | 0.5 (≈ 1.31 µM) | –
5 | CC(C)CC(=O)NC(=O)[C@@H]1CCCN1C(=O)[C@H](CC1CCCC1)CN(O)C=O | 1 (≈ 2.53 µM) | ≤ 0.06 | 7 | 2 (≈ 5.06 µM) | 4 | 0.8 | 1 (≈ 2.53 µM) | 0.5 (≈ 1.26 µM) | –
6 | O=CN(O)C[C@@H](CC1CCCC1)C(=O)N1CCC[C@H]1C(=O)NC(=O)C1CCC1 | 1 (≈ 2.54 µM) | ≤ 0.06 | 9 | 8 (≈ 20.3 µM) | 5 | 0.7 | 1 (≈ 2.54 µM) | 1 (≈ 2.54 µM) | –
7 | O=CN(O)C[C@@H](CC1CCCC1)C(=O)N1CCC[C@H]1C(=O)NC(=O)C1CC1 | 1 (≈ 2.64 µM) | ≤ 0.06 | 5.5 | 2 (≈ 5.27 µM) | 2.3 | 1.2 | 0.5 (≈ 1.32 µM) | 0.125 (≈ 0.329 µM) | –
8 | O=CN(O)C[C@@H](CC1CCCC1)C(=O)N1CCC[C@H]1C(=O)NC(=O)C1CCCC1 | 0.25 (≈ 0.613 µM) | ≤ 0.06 | 6.1 | 1 (≈ 2.45 µM) | 2.5 | 0.43 | 0.5 (≈ 1.23 µM) | 0.25 (≈ 0.613 µM) | –
9 | O=CN(O)C[C@@H](CC1CCCC1)C(=O)N1CCC[C@H]1C(=O)NC(=O)C1CCCCC1 | 0.25 (≈ 0.593 µM) | ≤ 0.06 | 5.2 | 1 (≈ 2.37 µM) | 3.7 | 0.5 | 1 (≈ 2.37 µM) | 0.5 (≈ 1.19 µM) | –
10 | COC(=O)NC(=O)[C@@H]1CCCN1C(=O)[C@H](CC1CCCC1)CN(O)C=O | 1 (≈ 2.71 µM) | ≤ 0.06 | 13 | 4 (≈ 10.8 µM) | 4.5 | 1.9 | 1 (≈ 2.71 µM) | 0.125 (≈ 0.338 µM) | –
11 | CCOC(=O)NC(=O)[C@@H]1CCCN1C(=O)[C@H](CC1CCCC1)CN(O)C=O | 0.5 (≈ 1.3 µM) | ≤ 0.06 | 7.7 | 2 (≈ 5.22 µM) | 2.2 | 0.54 | 0.5 (≈ 1.3 µM) | 0.25 (≈ 0.652 µM) | –
12 | O=CN(O)C[C@@H](CC1CCCC1)C(=O)N1CCC[C@H]1C(=O)NC(=O)OC1CCNCC1 | 8 (≈ 18.2 µM) | 1 (≈ 2.28 µM) | 2.7 | > 64 | 5.9 | 1.4 | > 64 | 16 (≈ 36.5 µM) | –
13 | CNC(=O)NC(=O)[C@@H]1CCCN1C(=O)[C@H](CC1CCCC1)CN(O)C=O | 1 (≈ 2.71 µM) | ≤ 0.06 | 6.1 | 4 (≈ 10.9 µM) | 2.1 | 0.46 | 0.5 (≈ 1.36 µM) | 0.25 (≈ 0.679 µM) | –
14 | CC(C)NC(=O)NC(=O)[C@@H]1CCCN1C(=O)[C@H](CC1CCCC1)CN(O)C=O | 1 (≈ 2.52 µM) | ≤ 0.06 | 3 | 4 (≈ 10.1 µM) | 1.6 | 0.31 | 1 (≈ 2.52 µM) | 2 (≈ 5.04 µM) | 99.7
15 | CC(C)(C)NC(=O)NC(=O)[C@@H]1CCCN1C(=O)[C@H](CC1CCCC1)CN(O)C=O | 0.125 (≈ 0.304 µM) | ≤ 0.06 | 2.4 | 1 (≈ 2.44 µM) | 1.2 | 0.22 | 1 (≈ 2.44 µM) | 1 (≈ 2.44 µM) | –
16 | O=CN(O)C[C@@H](CC1CCCC1)C(=O)N1CCC[C@H]1C(=O)NC(=O)NC1CCC1 | 0.125 (≈ 0.306 µM) | ≤ 0.06 | 1.8 | 1 (≈ 2.45 µM) | 0.9 | 0.3 | 0.125 (≈ 0.306 µM) | 0.5 (≈ 1.22 µM) | –
17 | O=CN(O)C[C@@H](CC1CCCC1)C(=O)N1CCC[C@H]1C(=O)NC(=O)NC1CCCC1 | 0.125 (≈ 0.296 µM) | ≤ 0.06 | 2 | 1 (≈ 2.37 µM) | 0.52 | 0.1 | 0.5 (≈ 1.18 µM) | 2 (≈ 4.73 µM) | 103
18 | O=CN(O)C[C@@H](CC1CCCC1)C(=O)N1CCC[C@H]1C(=O)NC(=O)NC1CCCCC1 | 0.125 (≈ 0.286 µM) | ≤ 0.06 | 4 | 2 (≈ 4.58 µM) | 0.93 | 0.2 | 0.5 (≈ 1.15 µM) | 4 (≈ 9.16 µM) | –
19 | O=CN(O)C[C@@H](CC1CCCC1)C(=O)N1CCC[C@H]1C(=O)NC(=O)NCc1ccccc1 | 0.125 (≈ 0.281 µM) | ≤ 0.06 | 6.5 | 0.5 (≈ 1.12 µM) | 1.7 | 0.19 | 0.5 (≈ 1.12 µM) | 2 (≈ 4.5 µM) | –
20 | O=CN(O)C[C@@H](CC1CCCC1)C(=O)N1CCC[C@H]1C(=O)NC(=O)NCCCc1ccccc1 | 0.25 (≈ 0.529 µM) | ≤ 0.06 | 4.1 | 2 (≈ 4.23 µM) | 1 | 0.19 | 0.5 (≈ 1.06 µM) | 8 (≈ 16.9 µM) | –
21 | C=CCNC(=O)NC(=O)[C@@H]1CCCN1C(=O)[C@H](CC1CCCC1)CN(O)C=O | 1 (≈ 2.54 µM) | ≤ 0.06 | 20 | 2 (≈ 5.07 µM) | 10 | 2.1 | 0.5 (≈ 1.27 µM) | 1 (≈ 2.54 µM) | –
22 | O=CN(O)C[C@@H](CC1CCCC1)C(=O)N1CCC[C@H]1C(=O)NC(=O)NCCc1ccncc1 | 1 (≈ 2.18 µM) | ≤ 0.06 | 4.4 | 8 (≈ 17.4 µM) | 1.7 | 0.35 | 2 (≈ 4.35 µM) | 2 (≈ 4.35 µM) | –
23 | O=CN(O)C[C@@H](CC1CCCC1)C(=O)N1CCC[C@H]1C(=O)NC(=O)NCCc1cccnc1 | 1 (≈ 2.18 µM) | ≤ 0.06 | 4.7 | > 64 | 1.4 | 0.37 | 2 (≈ 4.35 µM) | 2 (≈ 4.35 µM) | –
24 | O=CN(O)C[C@@H](CC1CCCC1)C(=O)N1CCC[C@H]1C(=O)NC(=O)NCCc1ccccn1 | 0.5 (≈ 1.09 µM) | ≤ 0.06 | 5.9 | 4 (≈ 8.7 µM) | 1.4 | 0.35 | 1 (≈ 2.18 µM) | 1 (≈ 2.18 µM) | –
25 | O=CN(O)C[C@@H](CC1CCCC1)C(=O)N1CCC[C@H]1C(=O)NC(=O)NCCc1cnccn1 | 1 (≈ 2.17 µM) | ≤ 0.06 | 6.1 | 8 (≈ 17.4 µM) | 1.4 | 0.41 | 2 (≈ 4.34 µM) | 2 (≈ 4.34 µM) | –
26 | O=CN(O)C[C@@H](CC1CCCC1)C(=O)N1CCC[C@H]1C(=O)NC(=O)NCCO | 2 (≈ 5.02 µM) | 0.125 (≈ 0.314 µM) | 8.8 | 32 (≈ 80.3 µM) | 3.8 | 1.1 | 4 (≈ 10 µM) | 0.5 (≈ 1.25 µM) | –
27 | O=CN(O)C[C@@H](CC1CCCC1)C(=O)N1CCC[C@H]1C(=O)NC(=O)NCCCO | 2 (≈ 4.85 µM) | 0.125 (≈ 0.303 µM) | 6.9 | 16 (≈ 38.8 µM) | 3.2 | 0.77 | 4 (≈ 9.7 µM) | 1 (≈ 2.42 µM) | –
28 | NCCNC(=O)NC(=O)[C@@H]1CCCN1C(=O)[C@H](CC1CCCC1)CN(O)C=O | 16 (≈ 40.3 µM) | 2 (≈ 5.03 µM) | 7 | > 64 | 2.3 | 0.38 | 16 (≈ 40.3 µM) | > 64 | –
29 | NC(=O)CCNC(=O)NC(=O)[C@@H]1CCCN1C(=O)[C@H](CC1CCCC1)CN(O)C=O | 8 (≈ 18.8 µM) | 0.5 (≈ 1.18 µM) | 6.3 | > 64 | 3.3 | 0.72 | 32 (≈ 75.2 µM) | 2 (≈ 4.7 µM) | –
30 | O=CN(O)C[C@@H](CC1CCCC1)C(=O)N1CCC[C@H]1C(=O)NC(=O)NCCc1c[nH]cn1 | 8 (≈ 17.8 µM) | 0.5 (≈ 1.11 µM) | 4.3 | > 64 | 1.3 | 0.15 | 64 (≈ 143 µM) | 16 (≈ 35.7 µM) | –
